How the values were obtained:
NCI-H526 = assay: Anticancer activity against human NCI-H526 cells assessed as cell growth inhibition measured after 72 hrs by DAPI staining based analysis; format: functional
UACC-62 = assay: Anticancer activity against human UACC-62 cells assessed as cell growth inhibition measured after 72 hrs by DAPI staining based analysis; format: functional
NCI-H747 = assay: Anticancer activity against human NCI-H747 cells assessed as cell growth inhibition measured after 72 hrs by DAPI staining based analysis; format: functional
SW837 = assay: Anticancer activity against human SW837 cells assessed as cell growth inhibition measured after 72 hrs by DAPI staining based analysis; format: functional
ARH-77 = assay: Anticancer activity against human ARH-77 cells assessed as cell growth inhibition measured after 72 hrs by DAPI staining based analysis; format: functional
Procedure, shortened: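 Cells were seeded and, after 24 h, DNA content was read as T0. Cells were then exposed to varying drug concentrations for a further 72 h (T72). Fixed cells were DAPI-stained and DNA content measured by automated imaging. T72 values were normalized to T0. GI50 is the concentration giving 50% growth inhibition between T0 and Ymax, obtained by curve fitting.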

[1] = Anticancer activity against human NCI-H322T cells assessed as cell growth inhibition measured after 72 hrs by DAPI staining based analysis; format: functional
BHT-101 = assay: Anticancer activity against human BHT-101 cells assessed as cell doubling measured for 72 hrs by DAPI staining based analysis; format: functional
[2] = target: Centromere-associated protein E (Homo sapiens, UniProt Q02224, T183A); assay: Binding affinity to human CENP-E T183A mutant assessed as inhibition constant
Centromere-associated protein E, sequence (Q02224 whole entry T183A): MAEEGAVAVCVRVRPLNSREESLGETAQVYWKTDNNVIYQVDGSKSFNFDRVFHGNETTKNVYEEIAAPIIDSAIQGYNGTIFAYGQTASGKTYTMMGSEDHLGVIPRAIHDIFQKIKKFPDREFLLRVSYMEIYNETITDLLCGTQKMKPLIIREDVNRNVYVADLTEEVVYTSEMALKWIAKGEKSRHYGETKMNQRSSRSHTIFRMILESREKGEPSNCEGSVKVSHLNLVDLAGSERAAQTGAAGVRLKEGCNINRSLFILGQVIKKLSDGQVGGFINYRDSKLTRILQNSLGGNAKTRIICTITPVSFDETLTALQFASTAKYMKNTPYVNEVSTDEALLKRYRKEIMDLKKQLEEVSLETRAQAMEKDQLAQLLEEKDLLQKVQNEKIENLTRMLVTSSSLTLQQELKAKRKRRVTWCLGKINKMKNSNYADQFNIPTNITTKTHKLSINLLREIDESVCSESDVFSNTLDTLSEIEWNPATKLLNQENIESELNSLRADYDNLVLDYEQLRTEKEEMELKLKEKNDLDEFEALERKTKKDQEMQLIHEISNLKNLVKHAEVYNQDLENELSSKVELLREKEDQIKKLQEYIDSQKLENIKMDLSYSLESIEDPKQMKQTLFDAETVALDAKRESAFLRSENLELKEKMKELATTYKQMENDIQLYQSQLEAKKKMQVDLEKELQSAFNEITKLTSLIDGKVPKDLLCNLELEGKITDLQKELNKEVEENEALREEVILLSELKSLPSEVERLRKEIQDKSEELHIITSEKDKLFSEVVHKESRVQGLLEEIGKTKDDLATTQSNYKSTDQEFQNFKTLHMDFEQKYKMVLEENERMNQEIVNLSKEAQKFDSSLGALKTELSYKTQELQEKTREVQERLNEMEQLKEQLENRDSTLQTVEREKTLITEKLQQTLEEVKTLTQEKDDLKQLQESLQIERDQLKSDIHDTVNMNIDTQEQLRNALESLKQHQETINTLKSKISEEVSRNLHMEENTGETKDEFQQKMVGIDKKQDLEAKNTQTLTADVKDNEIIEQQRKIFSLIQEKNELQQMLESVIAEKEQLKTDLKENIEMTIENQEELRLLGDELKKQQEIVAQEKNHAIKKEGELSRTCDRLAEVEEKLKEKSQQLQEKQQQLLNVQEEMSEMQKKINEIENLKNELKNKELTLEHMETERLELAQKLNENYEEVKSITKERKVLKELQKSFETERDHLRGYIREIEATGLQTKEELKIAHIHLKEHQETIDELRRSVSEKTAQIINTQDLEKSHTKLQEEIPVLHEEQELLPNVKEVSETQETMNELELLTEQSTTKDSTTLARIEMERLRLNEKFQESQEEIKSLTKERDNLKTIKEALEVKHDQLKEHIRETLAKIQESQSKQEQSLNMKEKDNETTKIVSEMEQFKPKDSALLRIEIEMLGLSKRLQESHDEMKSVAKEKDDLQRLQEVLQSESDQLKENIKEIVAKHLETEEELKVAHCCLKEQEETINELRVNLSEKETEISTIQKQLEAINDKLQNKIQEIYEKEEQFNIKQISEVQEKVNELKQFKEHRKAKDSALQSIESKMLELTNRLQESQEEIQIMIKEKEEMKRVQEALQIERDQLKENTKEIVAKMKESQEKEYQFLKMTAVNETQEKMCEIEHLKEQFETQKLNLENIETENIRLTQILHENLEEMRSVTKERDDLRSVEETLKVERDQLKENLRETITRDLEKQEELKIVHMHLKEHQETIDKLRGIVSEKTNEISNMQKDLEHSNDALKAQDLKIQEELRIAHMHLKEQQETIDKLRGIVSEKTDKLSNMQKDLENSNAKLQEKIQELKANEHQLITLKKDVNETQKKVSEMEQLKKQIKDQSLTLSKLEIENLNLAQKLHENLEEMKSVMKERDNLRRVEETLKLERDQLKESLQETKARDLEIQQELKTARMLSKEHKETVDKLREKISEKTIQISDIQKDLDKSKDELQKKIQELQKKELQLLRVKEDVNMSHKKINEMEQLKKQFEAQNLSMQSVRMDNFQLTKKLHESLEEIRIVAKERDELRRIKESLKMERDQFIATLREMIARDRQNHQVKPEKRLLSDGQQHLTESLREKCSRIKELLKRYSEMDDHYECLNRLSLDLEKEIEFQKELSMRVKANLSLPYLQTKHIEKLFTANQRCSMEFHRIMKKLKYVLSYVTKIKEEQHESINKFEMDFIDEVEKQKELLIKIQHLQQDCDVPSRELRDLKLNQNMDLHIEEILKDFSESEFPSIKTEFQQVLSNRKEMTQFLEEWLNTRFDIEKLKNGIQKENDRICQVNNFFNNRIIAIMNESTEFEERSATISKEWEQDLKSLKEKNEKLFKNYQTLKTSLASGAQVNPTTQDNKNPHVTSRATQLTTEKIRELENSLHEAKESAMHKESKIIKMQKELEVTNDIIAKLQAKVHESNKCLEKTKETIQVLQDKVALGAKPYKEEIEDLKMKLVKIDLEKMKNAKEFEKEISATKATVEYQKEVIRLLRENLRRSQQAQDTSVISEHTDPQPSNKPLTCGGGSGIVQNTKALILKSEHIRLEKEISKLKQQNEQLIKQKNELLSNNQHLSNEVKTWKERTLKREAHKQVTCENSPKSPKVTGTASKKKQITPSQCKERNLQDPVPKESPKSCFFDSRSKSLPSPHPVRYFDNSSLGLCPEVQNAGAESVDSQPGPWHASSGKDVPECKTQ

SNU-475 = assay: Anticancer activity against human SNU-475 cells assessed as cell doubling measured for 72 hrs by DAPI staining based analysis; format: functional
ES-2 = assay: Anticancer activity against human ES2 cells assessed as cell doubling measured for 72 hrs by DAPI staining based analysis; format: functional
MV4-11 = assay: Anticancer activity against human MV4-11 cells assessed as cell growth inhibition measured after 72 hrs by DAPI staining based analysis; format: functional
YAPC = assay: Anticancer activity against human YAPC cells assessed as cell doubling measured for 72 hrs by DAPI staining based analysis; format: functional
RL95-2 = assay: Anticancer activity against human RL95-2 cells assessed as cell doubling measured for 72 hrs by DAPI staining based analysis; format: functional
OVCAR-8 [3] = assay: Anticancer activity against human OVCAR-8 cells assessed as cell growth inhibition measured after 72 hrs by DAPI staining based analysis; format: functional
OVCAR-8 [4] = assay: Anticancer activity against human OVCAR-8 cells assessed as cell doubling measured for 72 hrs by DAPI staining based analysis; format: functional
SW948 [5] = assay: Anticancer activity against human SW948 cells assessed as cell growth inhibition measured after 72 hrs by DAPI staining based analysis; format: functional
SK-MEL-28 = assay: Anticancer activity against human SK-MEL-28 cells assessed as cell growth inhibition measured after 72 hrs by DAPI staining based analysis; format: functional
PC-3 = assay: Anticancer activity against human PC-3 cells assessed as cell doubling measured for 72 hrs by DAPI staining based analysis; format: functional
[6] = tested on: KATO III stomach cancer cell line; assay: Anticancer activity against human KATO III stomach cancer cell line cells assessed as cell growth inhibition measured after 72 hrs by DAPI staining based analysis; format: functional
SK-OV-3 = assay: Anticancer activity against human SK-OV-3 cells assessed as cell doubling measured for 72 hrs by DAPI staining based analysis; format: functional
NCI/ADR-RES = assay: Anticancer activity against human NCI/ADR-RES cells assessed as cell growth inhibition measured after 72 hrs by DAPI staining based analysis; format: functional
[7] = Anticancer activity against human C4-1 cells assessed as cell doubling measured for 72 hrs by DAPI staining based analysis; format: functional
CCF-STTG1 = assay: Anticancer activity against human CCF-STTG1 cells assessed as cell doubling measured for 72 hrs by DAPI staining based analysis; format: functional
Procedure, shortened: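 Cell-growth inhibition in 384-well plates. DNA content of fixed cells stained with DAPI was read by automated imaging 24 h after seeding (T0) and again after a further 72 h exposure to varying drug concentrations (T72). T72 values were normalized to T0, and curves were fitted to give the concentration causing 50% growth inhibition relative to T0 and Ymax (GI50).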

HOP-62 = assay: Anticancer activity against human HOP-62 cells assessed as cell growth inhibition measured after 72 hrs by DAPI staining based analysis; format: functional
RL = assay: Anticancer activity against human RL cells assessed as cell growth inhibition measured after 72 hrs by DAPI staining based analysis; format: functional
HCC1954 = assay: Anticancer activity against human HCC1954 cells assessed as cell growth inhibition measured after 72 hrs by DAPI staining based analysis; format: functional
Procedure, shortened: (§1)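 Cells seeded, DAPI-stained DNA content of fixed cells read by imaging 24 h after seeding (T0), and again after a further 72 h exposure to a range of drug concentrations (T72). T72 values were normalized to T0. Curve fits gave the concentration producing 50% growth inhibition relative to T0 and Ymax (GI50).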

[8] = Anticancer activity against human KHOS-240S cells assessed as cell growth inhibition measured after 72 hrs by DAPI staining based analysis; format: functional
EFM-19 = assay: Anticancer activity against human EFM-19 cells assessed as cell growth inhibition measured after 72 hrs by DAPI staining based analysis; format: functional; procedure, shortened: as §1
Caov-3 cell line = assay: Anticancer activity against human Caov-3 cells assessed as cell doubling measured for 72 hrs by DAPI staining based analysis; format: functional
HCC1143 = assay: Anticancer activity against human HCC1143 cells assessed as cell growth inhibition measured after 72 hrs by DAPI staining based analysis; format: functional; procedure, shortened: as §1
NCI-H157 = assay: Anticancer activity against human NCI-H157 cells assessed as cell growth inhibition measured after 72 hrs by DAPI staining based analysis; format: functional
AGS = assay: Anticancer activity against human AGS cells assessed as cell doubling measured for 72 hrs by DAPI staining based analysis; format: functional
NCI-H358 = assay: Anticancer activity against human NCI-H358 cells assessed as cell doubling measured for 72 hrs by DAPI staining based analysis; format: functional
647-V = assay: Anticancer activity against human 647-V cells assessed as cell doubling measured for 72 hrs by DAPI staining based analysis; format: functional
SW948 [9] = assay: Anticancer activity against human SW948 cells assessed as cell doubling measured for 72 hrs by DAPI staining based analysis; format: functional
U2OS = assay: Anticancer activity against human U2OS cells assessed as cell doubling measured for 72 hrs by DAPI staining based analysis; format: functional
NCI-H295R = assay: Anticancer activity against human NCI-H295R cells assessed as cell doubling measured for 72 hrs by DAPI staining based analysis; format: functional
NCI-H187 = assay: Anticancer activity against human NCI-H187 cells assessed as cell growth inhibition measured after 72 hrs by DAPI staining based analysis; format: functional

- GI50 (NCI-H526): 88 nM
- GI50 (NCI-H747): 163 nM
- GI50 (SW837): 33 nM
- Ki [2]: 13 nM
- GI50 (MV4-11): 29 nM
- GI50 (OVCAR-8 [3]): 50 nM
- GI50 (SW948 [5]): 98 nM
- GI50 (SK-MEL-28): 31 nM
- GI50 [6]: 79 nM
- GI50 (HCC1954): 18 nM
- GI50 (HCC1143): 27 nM
- GI50 (NCI-H157): 37 nM
- GI50 (NCI-H187): 68 nM
Structure (SMILES): CC(C)Oc1ccc(C(=O)N[C@H](CNC(=O)CN(C)C)Cc2ccc(-c3cn4cccc([C@H](C)O)c4n3)cc2)cc1Cl [GSK-923295A]
- GI50 (UACC-62): 25 nM
- GI50 (ARH-77): 34 nM
- GI50 [1]: 25 nM
- Activity (BHT-101): 2.09
- Activity (SNU-475): 1.8
- Activity (ES-2): 3.69
- Activity (YAPC): 2.14
- Activity (RL95-2): 2.48
- Activity (OVCAR-8 [4]): 3.26
- Activity (PC-3): 3.07
- Activity (SK-OV-3): 1.72
- GI50 (NCI/ADR-RES): 3960 nM
- Activity [7]: 2.93
- Activity (CCF-STTG1): 1.2
- GI50 (HOP-62): 20 nM
- GI50 (RL): 37 nM
- GI50 [8]: 37 nM
- GI50 (EFM-19): 28 nM
- Activity (Caov-3 cell line): 2.17
- Activity (AGS): 2.95
- Activity (NCI-H358): 2.07
- Activity (647-V): 2.72
- Activity (SW948 [9]): 1.9
- Activity (U2OS): 3.08
- Activity (NCI-H295R): 1.52

— ChEMBL document CHEMBL5705890, “Antitumor activity of an allosteric inhibitor of centromere-associated protein-E” (Proc Natl Acad Sci U S A, 2010)
